Measured values taken from ChEMBL document CHEMBL1806419, “18β-Glycyrrhetinic acid derivatives induced mitochondrial-mediated apoptosis through reactive oxygen species-mediated p53 activation in NTUB1 cells” (Bioorg Med Chem, 2011).
Calls of active or inactive are those of the source. No cut-off for these calls is given here.

Key:
[1] = Cytotoxicity against human NTUB1 cells after 72 hrs by MTT assay; assay type: functional, cell-based; settings: NTUB1, 72 h
Procedure, shortened: (§1)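 Cells seeded 1800/well in 96-well plates, preincubated overnight at 37 °C, then exposed to graded concentrations for 72 h at 37 °C (NTUB1, PC3 in RPMI 1640; SV-HUC1 in F12; 10% FBS, 5% CO2). MTT (2 mg/mL) added 3 h, formazan dissolved in DMSO, absorbance 540 nm; viability as percent of control; IC50 by median-effect analysis, mean ± SD.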

[2] = Induction of apoptosis in human NTUB1 cells assessed as decrease in JC-1 aggregation at 10 uM after 24 hrs by flow cytometric analysis; assay type: functional; set-up: scale not given: the % may be the effect or the level left
Procedure, shortened: (§2)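 NTUB1 bladder carcinoma cells (3 × 10^5) in RPMI 1640 with 10% FBS at 37 °C, 5% CO2, exposed to test agent (10, 25 or 50 µM) with 10 µM CCCP as positive control. Stained 30 min with 1 µM JC-1 in medium, washed, trypsinised, resuspended in PBS/2% BSA. Flow cytometry read green monomer and red aggregate fluorescence; the aggregate/monomer ratio represents membrane potential.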

[3] = Induction of apoptosis in human NTUB1 cells assessed as increase in JC-1 probe monomers at 10 uM after 24 hrs by flow cytometric analysis; assay type: functional; procedure, shortened: as §2
[4] = Cell cycle arrest in human NTUB1 cells assessed as accumulation at G2/M phase at 1 mM after 24 hrs by propidium iodide staining based flow cytometric analysis (reference value: 20.37%); assay type: functional
Procedure, shortened: (§3)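 8×10^5 NTUB1 cells plated, treated 24 h (alongside 10 µM cisplatin, 1 mM NAC, 50 µM H2O2 controls); harvested by trypsinization, fixed overnight in ice-cold MeOH at −20 °C, stained with 50 µg/mL propidium iodide plus 50 µg/mL RNase A in PBS 30 min at room temperature; cell-cycle phase fractions and sub-G1 (apoptotic) DNA content by FACScan flow cytometry; three independent experiments.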

[5] = Cell cycle arrest in human NTUB1 cells assessed as accumulation at G1 phase at 1 mM after 24 hrs by propidium iodide staining based flow cytometric analysis (reference value: 50.64%); assay type: functional; procedure, shortened: as §3
[6] = Cell cycle arrest in human NTUB1 cells assessed as accumulation at S phase at 1 mM after 24 hrs by propidium iodide staining based flow cytometric analysis (reference value: 20.37%); assay type: functional; procedure, shortened: as §3
[7] = Cell cycle arrest in human NTUB1 cells assessed as accumulation at subG1 phase at 1mM after 24 hrs by propidium iodide staining based flow cytometric analysis (reference value: 6.68%); assay type: functional; procedure, shortened: as §3
[8] = Decrease in ROS generation in human NTUB1 cells at 1 mM after 24 hrs by H2DCFDA staining based flow cytometeric analysis relative to control; assay type: functional; set-up: scale not given: the % may be the effect or the level left
Procedure, shortened: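 NTUB1 cells (3×10^5 per 6 cm dish) treated 24 h (20 µM cisplatin and 1 mM NAC controls; medium-only control); 10 µM H2DCFDA added 30 min before harvest; trypsinized, PBS-washed, DCF green fluorescence (525 nm band pass, region M1) measured immediately by flow cytometry; percent change vs control; mean ± SD, n = 3.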

[9] = Cytotoxicity against human NTUB1 cells assessed as cell viability at 5 uM after 72 hrs by MTT assay relative to control; assay type: functional; settings: NTUB1, 72 h, read-out: Activity; procedure, shortened: as §1
[10] = Cytotoxicity against human NTUB1 cells assessed as cell viability at 10 uM after 72 hrs by MTT assay relative to control; assay type: functional; settings: NTUB1, 72 h, read-out: Activity; procedure, shortened: as §1
[11] = Cytotoxicity against human NTUB1 cells assessed as cell viability at 3 uM after 72 hrs by MTT assay relative to control; assay type: functional; settings: NTUB1, 72 h, read-out: Activity; procedure, shortened: as §1
[12] = Cytotoxicity against human NTUB1 cells assessed as cytotoxic inhibition at 1 uM after 72 hrs by MTT assay relative to control; settings: NTUB1, 72 h
[13] = Cytotoxicity against human NTUB1 cells assessed as cell viability at 50 uM after 72 hrs by MTT assay relative to control; assay type: functional; settings: NTUB1, 72 h, read-out: Activity; procedure, shortened: as §1
[14] = Cytotoxicity against human NTUB1 cells assessed as cell viability at 30 uM after 72 hrs by MTT assay relative to control; assay type: functional; settings: NTUB1, 72 h, read-out: Activity; procedure, shortened: as §1
[15] = system: PC-3; assay: Cytotoxicity against human PC3 cells after 72 hrs by MTT assay; assay type: functional, cell-based; procedure, shortened: as §1
[16] = Cytotoxicity against immortalized human SV-HUC1 cells after 72 hrs by MTT assay; assay type: cell-based; settings: sv-huc1, 72 h; procedure, shortened: as §1

SMILES | IC50 [1] [µM] | other results
COC(=O)[C@@]1(C)CC[C@]2(C)CC[C@]3(C)C(=CC(=O)[C@@H]4[C@@]5(C)CCC(=O)OC(C)(C)[C@@H]5CC[C@]43C)[C@@H]2C1 | 24.3 | –
C=C(C)[C@@H]1CC[C@]2(C)[C@H](C(=O)C=C3[C@@H]4C[C@@](C)(C(=O)Nc5ccccc5)CC[C@]4(C)CC[C@]32C)[C@@]1(C)CCC(=O)O | 3.31 | –
C=C(C)[C@@H]1CC[C@]2(C)[C@H](C(=O)C=C3[C@@H]4C[C@@](C)(C(=O)OCc5ccccc5)CC[C@]4(C)CC[C@]32C)[C@@]1(C)CCC(=O)O | 2.34 | –
C=C(C)[C@@H]1CC[C@]2(C)[C@H](C(=O)C=C3[C@@H]4C[C@@](C)(C(=O)OC)CC[C@]4(C)CC[C@]32C)[C@@]1(C)CCC(=O)NC(C)C | 31.4 | –
C=C(C)[C@@H]1CC[C@]2(C)[C@H](C(=O)C=C3[C@@H]4C[C@@](C)(C(=O)NC(C)C)CC[C@]4(C)CC[C@]32C)[C@@]1(C)CCC(=O)OC(C)C | 29.2 | –
CC1(C)[C@@H](O)CC[C@]2(C)[C@H]3C(=O)C=C4[C@@H]5C[C@@](C)(C(=O)O)CC[C@]5(C)CC[C@@]4(C)[C@]3(C)CC[C@@H]12 [ENOXOLONE] | 27.3 | –
C=C(C)[C@@H]1CC[C@]2(C)[C@H](C(=O)C=C3[C@@H]4C[C@@](C)(C(=O)OCc5ccccc5)CC[C@]4(C)CC[C@]32C)[C@@]1(C)CCC(=O)NCC | 42.7 | –
COC(=O)[C@@]1(C)CC[C@]2(C)CC[C@]3(C)C(=CC(=O)[C@@H]4[C@@]5(C)CCC(=O)C(C)(C)[C@@H]5CC[C@]43C)[C@@H]2C1 | 56.5 | –
N#CC(C#N)=NNc1cccc(Cl)c1 [CARBONYL CYANIDE M-CHLOROPHENYLHYDRAZONE] | – | Activity [2]: 48.42%; Activity [3]: 52.06%
C=C(C)[C@@H]1CC[C@]2(C)[C@H](C(=O)C=C3[C@@H]4C[C@@](C)(C(=O)NC(C)C)CC[C@]4(C)CC[C@]32C)[C@@]1(C)CCC(=O)NCCC | > 50 | –
C=C(C)[C@@H]1CC[C@]2(C)[C@H](C(=O)C=C3[C@@H]4C[C@@](C)(C(=O)OCc5ccccc5)CC[C@]4(C)CC[C@]32C)[C@@]1(C)CCC(=O)OCC | 27.8 | –
CC(=O)N[C@@H](CS)C(=O)O [ACETYLCYSTEINE] | – | Activity [4]: 20.2%; Activity [5]: 44.4%; Activity [6]: 29.2%; Activity [7]: 2.66%; Activity [8]: 26.1%
CC1(C)OC(=O)CC[C@]2(C)[C@H]3C(=O)C=C4[C@@H]5C[C@@](C)(C(=O)OCc6ccccc6)CC[C@]5(C)CC[C@@]4(C)[C@]3(C)CC[C@@H]12 | 57.6 | –
C=C(C)[C@@H]1CC[C@]2(C)[C@H](C(=O)C=C3[C@@H]4C[C@@](C)(C(=O)NC(C)C)CC[C@]4(C)CC[C@]32C)[C@@]1(C)CCC(=O)OC | 13.1 | viability at 5 µM [9]: 24%; viability at 10 µM [10]: 27%; viability at 3 µM [11]: 25%; cytotoxic inhibition at 1 µM [12]: 40%; viability at 50 µM [13]: 71%; viability at 30 µM [14]: 67%
CC(C)NC(=O)[C@@]1(C)CC[C@]2(C)CC[C@]3(C)C(=CC(=O)[C@@H]4[C@@]5(C)CCC(=O)OC(C)(C)[C@@H]5CC[C@]43C)[C@@H]2C1 | 25.7 | –
C=C(C)[C@@H]1CC[C@]2(C)[C@H](C(=O)C=C3[C@@H]4C[C@@](C)(C(=O)OC)CC[C@]4(C)CC[C@]32C)[C@@]1(C)CCC(=O)OC(C)C | 25.3 | –
C=C(C)[C@@H]1CC[C@]2(C)[C@H](C(=O)C=C3[C@@H]4C[C@@](C)(C(=O)OC)CC[C@]4(C)CC[C@]32C)[C@@]1(C)CCC(=O)O | 20.7 | –
C=C(C)[C@@H]1CC[C@]2(C)[C@H](C(=O)C=C3[C@@H]4C[C@@](C)(C(=O)OCc5ccccc5)CC[C@]4(C)CC[C@]32C)[C@@]1(C)CCC(=O)OC(C)C | 18.2 | –
C=C(C)[C@@H]1CC[C@]2(C)[C@H](C(=O)C=C3[C@@H]4C[C@@](C)(C(=O)OCc5ccccc5)CC[C@]4(C)CC[C@]32C)[C@@]1(C)CCC(=O)NC(C)C | 30.1 | –
C=C(C)[C@@H]1CC[C@]2(C)[C@H](C(=O)C=C3[C@@H]4C[C@@](C)(C(=O)OCc5ccccc5)CC[C@]4(C)CC[C@]32C)[C@@]1(C)CCC(=O)NCCC | 49.4 | –
CC1(C)C(=O)CC[C@]2(C)[C@H]3C(=O)C=C4[C@@H]5C[C@@](C)(C(=O)O)CC[C@]5(C)CC[C@@]4(C)[C@]3(C)CC[C@@H]12 | 18.6 | –
C=C(C)[C@@H]1CC[C@]2(C)[C@H](C(=O)C=C3[C@@H]4C[C@@](C)(C(=O)OCc5ccccc5)CC[C@]4(C)CC[C@]32C)[C@@]1(C)CCC(=O)OC | 9.41 | viability at 5 µM [9]: 20%; viability at 10 µM [10]: 50%; viability at 3 µM [11]: 22%; cytotoxic inhibition at 1 µM [12]: 32%; viability at 50 µM [13]: 68%; viability at 30 µM [14]: 66%
CC1(C)OC(=O)CC[C@]2(C)[C@H]3C(=O)C=C4[C@@H]5C[C@@](C)(C(=O)Nc6ccccc6)CC[C@]5(C)CC[C@@]4(C)[C@]3(C)CC[C@@H]12 | 16 | –
CC1(C)C(=O)CC[C@]2(C)[C@H]3C(=O)C=C4[C@@H]5C[C@@](C)(C(=O)OCc6ccccc6)CC[C@]5(C)CC[C@@]4(C)[C@]3(C)CC[C@@H]12 | 20.2 | –
C=C(C)[C@@H]1CC[C@]2(C)[C@H](C(=O)C=C3[C@@H]4C[C@@](C)(C(=O)NC(C)C)CC[C@]4(C)CC[C@]32C)[C@@]1(C)CCC(=O)NCC | 12.8 | Activity [15]: Active; Activity [16]: Non-toxic
C=C(C)[C@@H]1CC[C@]2(C)[C@H](C(=O)C=C3[C@@H]4C[C@@](C)(C(=O)NC(C)C)CC[C@]4(C)CC[C@]32C)[C@@]1(C)CCC(=O)OCC | 19.4 | Activity [15]: Active; Activity [16]: Non-toxic
C=C(C)[C@@H]1CC[C@]2(C)[C@H](C(=O)C=C3[C@@H]4C[C@@](C)(C(=O)NC(C)C)CC[C@]4(C)CC[C@]32C)[C@@]1(C)CCC(=O)O | 17.5 | –
CC1(C)OC(=O)CC[C@]2(C)[C@H]3C(=O)C=C4[C@@H]5C[C@@](C)(C(=O)O)CC[C@]5(C)CC[C@@]4(C)[C@]3(C)CC[C@@H]12 | 73.5 | –
